Converted amounts (≈) assume the structure as drawn. The source made the active and inactive calls. How the calls were made is not given here. Residues, ends and D or L forms follow the SMILES beside them. *: point of attachment. Boc = CC(C)(C)OC(=O)*; NHBn = c1ccc(CN*)cc1
Columns and labels:
Aspergillus fumigatus = test: Antifungal activity against Aspergillus fumigatus assessed as growth inhibition; assay type: functional, organism-based
SK-MEL = test: Cytotoxicity against human SK-MEL cells assessed as cell viability after 48 hrs by neutral red uptake assay; assay type: cell-based
Procedure, shortened: (§1)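 Neutral red uptake assay on human cancer lines (SK-MEL, KB, BT-549, SK-OV-3) and noncancerous mammalian cells (VERO, LLC-PK1). Highest tested concentration was 10 µg/mL.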

Cryptococcus neoformans = test: Antifungal activity against Cryptococcus neoformans ATCC 90113 assessed as growth inhibition after 70-74 hrs by CLSI method; assay type: functional, organism-based
Escherichia coli = test: Antibacterial activity against Escherichia coli ATCC 35218 assessed as growth inhibition after 16-20 hrs by CLSI method; assay type: functional, organism-based
BT-549 = test: Cytotoxicity against human BT549 cells assessed as cell viability after 48 hrs by neutral red uptake assay; assay type: cell-based; conditions: bt-549, 48 h; procedure, shortened: as §1
Candida albicans = test: Antifungal activity against Candida albicans assessed as growth inhibition; assay type: functional, organism-based
LLC-PK1 = test: Cytotoxicity against pig LLC-PK1 cells assessed as cell viability after 48 hrs by neutral red uptake assay; assay type: cell-based, Sus scrofa; conditions: llc-pk1, 48 h; procedure, shortened: as §1
Pichia kudriavzevii = test: Antifungal activity against Candida krusei assessed as growth inhibition; assay type: functional, organism-based
SK-OV-3 = test: Cytotoxicity against human SKOV3 cells assessed as cell viability after 48 hrs by neutral red uptake assay; assay type: cell-based; conditions: sk-ov-3, 48 h; procedure, shortened: as §1
Nakaseomyces glabratus = test: Antifungal activity against Candida glabrata assessed as growth inhibition; assay type: functional, organism-based
KB = test: Cytotoxicity against human KB cells assessed as cell viability after 48 hrs by neutral red uptake assay; assay type: cell-based; procedure, shortened: as §1
Vero = test: Cytotoxicity against african green monkey Vero cells assessed as cell viability after 48 hrs by neutral red uptake assay; assay type: cell-based; conditions: chlorocebus sabaeus; procedure, shortened: as §1
[1] = Cryptococcus neoformans, ATCC 90113, read-out: IC50

Compound	growth inhibition (GI) (Aspergillus fumigatus)	Activity (SK-MEL)	MFC (Cryptococcus neoformans)	MIC (Cryptococcus neoformans)	IC50 (Cryptococcus neoformans; [1])	growth inhibition (GI) (Escherichia coli)	Activity (BT-549)	growth inhibition (GI) (Candida albicans)	Activity (LLC-PK1)	growth inhibition (GI) (Pichia kudriavzevii)	Activity (SK-OV-3)	growth inhibition (GI) (Nakaseomyces glabratus)	Activity (KB)	Activity (Vero)	IC50 (Cryptococcus neoformans)
COC(=O)[C@H](CCCNC(=N)N)NC(=O)[C@H](Cc1c[nH]c(-c2ccccc2)n1)NC(=O)OC(C)(C)C	inactive	> 10 µg/mL	inactive	inactive	16.6 µg/mL (≈ 33.1 µM)	inactive	> 10 µg/mL	inactive	> 10 µg/mL	inactive	> 10 µg/mL	inactive	> 10 µg/mL	> 10 µg/mL	–
COC(=O)[C@H](Cc1c[nH]c(-c2ccc(C(C)(C)C)cc2)n1)NC(=O)[C@@H](N)Cc1c[nH]c2ccccc12	inactive	> 10 µg/mL	inactive	inactive	18.8 µg/mL (≈ 38.6 µM)	inactive	> 10 µg/mL	inactive	> 10 µg/mL	inactive	> 10 µg/mL	inactive	> 10 µg/mL	> 10 µg/mL	–
Cc1ccc(-c2nc(C[C@H](NC(=O)[C@H](Cc3c[nH]c4ccccc34)NC(=O)OC(C)(C)C)C(=O)NCc3ccccc3)c[nH]2)cc1	inactive	> 10 µg/mL	inactive	inactive	–	inactive	> 10 µg/mL	inactive	> 10 µg/mL	inactive	> 10 µg/mL	inactive	> 10 µg/mL	> 10 µg/mL	Not Active
CC(C)(C)OC(=O)N[C@@H](Cc1c[nH]c2ccccc12)C(=O)N[C@@H](Cc1c[nH]c(-c2cccc3ccccc23)n1)C(=O)NCc1ccccc1	inactive	> 10 µg/mL	inactive	inactive	–	inactive	> 10 µg/mL	inactive	> 10 µg/mL	inactive	> 10 µg/mL	inactive	> 10 µg/mL	> 10 µg/mL	Not Active
CC(C)(C)OC(=O)N[C@@H](Cc1c[nH]c2ccccc12)C(=O)N[C@@H](Cc1c[nH]cn1)C(=O)NCc1ccccc1 (Boc-Trp-His-NHBn)	inactive	> 10 µg/mL	inactive	inactive	–	inactive	> 10 µg/mL	inactive	> 10 µg/mL	inactive	> 10 µg/mL	inactive	> 10 µg/mL	> 10 µg/mL	Not Active
COC(=O)[C@H](CCCNC(=N)N)NC(=O)[C@H](Cc1c[nH]c(-c2ccc(C(C)(C)C)cc2)n1)NC(=O)OC(C)(C)C	inactive	> 10 µg/mL	inactive	inactive	–	inactive	> 10 µg/mL	inactive	> 10 µg/mL	inactive	> 10 µg/mL	inactive	> 10 µg/mL	> 10 µg/mL	Not Active
COC(=O)[C@H](Cc1c[nH]c(-c2ccccc2)n1)NC(=O)[C@H](Cc1c[nH]c2ccccc12)NC(=O)OC(C)(C)C	inactive	> 10 µg/mL	inactive	inactive	–	inactive	> 10 µg/mL	inactive	> 10 µg/mL	inactive	> 10 µg/mL	inactive	> 10 µg/mL	> 10 µg/mL	Not Active
